Screening results (PubChem)
This is a sample that favours compounds with a hit; in the whole collection about 2.3% have one here.
ADAM10 inh: human ADAM10 inhibitors, primary screen, biochemical, QFRET, HTS; recombinant ADAM10, EDANS/DABCYL FRET peptide cleavage, 3 h; Disintegrin and metalloproteinase domain-containing protein 10 (Homo sapiens), O14672; 370,000 tested, 0.62% active; inhibition, % at 7 µM;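 active means inhibition above a per-campaign cutoff equal to the mean of compounds falling between control-based bounds plus 3 SD, cut at about 20% in these data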
DDE Tn7 FP inh: inhibitors of Tn7 peptide binding to fibrin DD(E), primary screen, biochemical, fluorescence polarization, human fibrin, Tn7 probe. FP displacement of FITC-Tn7 peptide from fibrin DD(E); 0% = median of compound wells per plate. AID 720508, 2013. inhibition, % at 8.3 µM. Fibrinogen beta chain (Homo sapiens), P02675. 370,000 tested, 0.13% active;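 active means inhibition above the mean of compounds falling within the control limits plus 3 SD of them, cut at about 14% in these data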
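Measure: % inhibition scaled between sample-field median and high-control FP; Test system: human fibrin DD(E); Quantity: 2 µM final DD(E) protein; Doses: one dose, 8.3 µM nominal; Schedule: compound with protein 10 min, then 3 h after probe, room temperature; Detection: fluorescence polarization; Medium: Tris buffer with calcium and detergent, pH 7.8.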
ADAM17 inh: ADAM17 inhibitors, primary screen, biochemical, QFRET. Disintegrin and metalloproteinase domain-containing protein 17 (Homo sapiens), P78536. recombinant ADAM17, EDANS/DABCYL FRET peptide cleavage. inhibition, % at 6.95 µM. 370,000 tested, 0.83% active;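 active means inhibition above the mean of compounds lying between control limits plus 3 SD, set per campaign, cut at about 8.5% in these data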
Target sequence (P78536 215-824 limits assumed): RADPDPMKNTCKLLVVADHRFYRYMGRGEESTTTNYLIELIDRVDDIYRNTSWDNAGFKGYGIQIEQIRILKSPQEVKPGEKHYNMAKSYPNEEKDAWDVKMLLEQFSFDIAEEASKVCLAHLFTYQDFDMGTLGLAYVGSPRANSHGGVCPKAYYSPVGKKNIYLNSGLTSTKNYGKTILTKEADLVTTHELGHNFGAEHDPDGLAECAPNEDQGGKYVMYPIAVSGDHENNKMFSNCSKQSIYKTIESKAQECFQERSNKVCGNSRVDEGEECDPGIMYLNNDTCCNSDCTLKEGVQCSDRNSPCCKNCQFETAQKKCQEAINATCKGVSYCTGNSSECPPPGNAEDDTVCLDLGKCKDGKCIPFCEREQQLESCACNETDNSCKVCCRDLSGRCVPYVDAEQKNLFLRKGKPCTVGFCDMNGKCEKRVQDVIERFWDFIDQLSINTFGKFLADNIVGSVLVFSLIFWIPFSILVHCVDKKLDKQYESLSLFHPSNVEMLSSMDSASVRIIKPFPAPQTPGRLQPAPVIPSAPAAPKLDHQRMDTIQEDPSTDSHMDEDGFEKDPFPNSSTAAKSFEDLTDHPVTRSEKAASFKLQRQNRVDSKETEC
PLC-gamma1 inh: PLC-gamma1 enzyme inhibitors, primary screen, biochemical, fluorescence, purified enzyme; AID 720700, 2013; 370,000 tested, 0.84% active; inhibition, % at 12.2 µM; fluorogenic substrate; 1-phosphatidylinositol 4,5-bisphosphate phosphodiesterase gamma-1 (Homo sapiens), P19174; in the data active means inhibition above about 9.5%
PLCb3 inh: human PLC-beta3 inhibitors, primary screen, biochemical, fluorescence; AID 720704, 2013; inhibition, % at 12.2 µM; 370,000 tested, 0.18% active; Purified PLC-beta3, fluorogenic substrate; in the data active means inhibition above about 11%
Tn6 DDE FP: inhibitors of Tn6 peptide binding to fibrin DD(E), primary screen, biochemical, fluorescence polarization, human fibrin, Tn6 probe | 370,000 tested, 0.21% active | Fibrin DD(E) TRITC-Tn6 fluorescence polarization displacement | inhibition, % at 8.3 µM | Fibrinogen beta chain (Homo sapiens), P02675;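 active means inhibition above a per-campaign cutoff: mean of compounds within control limits plus 3 SD, cut at about 15% in these data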
ADAM10 confirm: human ADAM10 inhibitors, confirmation, biochemical, QFRET, triplicate; shares compounds with ADAM10 inh; ADAM10 QFRET peptide cleavage, EDANS fluorescence; inhibition, % at 6.95 µM; 2,100 tested, 1% active; AID 743208, 2013;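 active means inhibition above about 20% chosen separately for each screening run, limit read from the data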
ADAM17 ctr: ADAM17 inhibitors, counter-screen for ADAM10 exosite inhibitor project, biochemical, QFRET, high throughput; 2,100 tested, 0.5% active; shares compounds with ADAM10 inh; inhibition, % at 6.95 µM; ADAM17 QFRET peptide cleavage, EDANS fluorescence;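 active means mean triplicate inhibition above the solvent-only control wells' mean plus 3 SD, cut at about 12% in these data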
ADAM10 counter: ADAM10 inhibitors, counter-screen for ADAM17 exosite inhibitor project, biochemical, FRET, human ADAM10. 2,900 tested, 47% active. inhibition, % at 6.95 µM. recombinant ADAM10, EDANS/DABCYL FRET peptide cleavage, 3 h. shares compounds with ADAM17 inh;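 active means mean inhibition over the triplicate runs exceeds the activity threshold set in the earlier primary screen, cut at about 20% in these data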
ADAM17 confirm: ADAM17 inhibitors, hit retest, confirmation, biochemical, QFRET peptide cleavage | shares compounds with ADAM17 inh | recombinant ADAM17, EDANS/DABCYL QFRET peptide cleavage | inhibition, % at 6.95 µM | 2,900 tested, 65% active;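 active means mean inhibition across replicates above the hit cutoff set in the primary screen, cut at about 8.5% in these data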
Large screens that a line does not name were inactive (follow-up assays come after a bar, where shown).

O=C(Nc1ccc(Cl)c(S(=O)(=O)N2CCCCC2)c1)c1ccncc1	none
Cc1cccc(OCCNC(=O)c2cccc(Oc3ccc(C(F)(F)F)cc3[N+](=O)[O-])c2)c1	ADAM10 inh 32.3, ADAM17 inh 14.0 | ADAM10 confirm inactive | ADAM17 ctr inactive | ADAM10 counter 34.1 | ADAM17 confirm 17.7
CCC[C@H]1[C@@H](OC(=O)NCc2ccc(C)o2)CC[C@@]23CCCN2C(=O)CCC[C@@H]13	none
CN(c1c2c(nc3ncnn13)CCCC2)C1CCCCC1	none
C=CC[C@H](CC(=O)N(CCO)Cc1ccccc1)C(=O)N[C@@H](C)COC(=O)[C@@H](CC=C)Cc1ccc(F)cc1	none
Cc1ccc(N(CC(O)CON=C2c3ccccc3-c3ccccc32)S(C)(=O)=O)cc1 (centres undefined)	ADAM10 inh 22, ADAM17 inh 12 | ADAM10 confirm inactive | ADAM17 ctr inactive | ADAM10 counter 22 | ADAM17 confirm 14
Cc1cc(F)ccc1C(O)c1ncc(-c2ccc(Oc3ccccc3)cc2)[nH]1 (centres undefined)	ADAM10 inh 30, ADAM17 inh 12 | ADAM10 confirm inactive | ADAM17 ctr inactive | ADAM10 counter 20 | ADAM17 confirm 14
O=C1c2cc(CO)cc(O)c2C(=O)c2c(O[C@@H]3OC(CO)[C@@H](O)[C@@H](O)[C@@H]3O)cccc21 (some centres undefined)	none
Clc1ccc(-n2c(SCc3cccc4ccccc34)nnc2-c2cccnc2)cc1	none
COC(=O)[C@]1(CNC(=O)Nc2ccc(C)c(Cl)c2)CC(=O)N(C)[C@@H]1c1ccccc1	none
COc1ccc(C2(c3ccc(OC)cc3)NC(=O)N(CC(=O)Nc3cc(C)ccc3OC)C2=O)cc1	ADAM10 inh 22, ADAM17 inh 9.3 | ADAM10 confirm inactive | ADAM17 ctr inactive | ADAM10 counter 33 | ADAM17 confirm 16
CCCCCCNC(=O)O[C@H]1Cn2c(=O)n(CCCCCC)c(=O)n2[C@@H]2CN(S(=O)(=O)c3ccc(C)cc3)C[C@]12O	ADAM10 inh 20.4, ADAM17 inh 11.2 | ADAM10 confirm inactive | ADAM17 ctr inactive | ADAM10 counter 39.9 | ADAM17 confirm 21.6
COc1cccc(OC[C@@H](O)CN2CCC(C(O)(c3ccccc3)c3ccccc3)CC2)c1	none
C=CC[C@@H](CC(=O)N(CCO)Cc1ccccc1)C(=O)N[C@H](COC(=O)[C@@H](CC=C)Cc1ccc(F)cc1)Cc1c[nH]c2ccccc12	ADAM10 inh 39.4, ADAM17 inh 14.0 | ADAM10 confirm inactive | ADAM17 ctr inactive | ADAM10 counter 46.4 | ADAM17 confirm 24.7
Cc1sc2ncnc(N3CCC(C(=O)N(C)CC(=O)Nc4cccc(F)c4)CC3)c2c1C	none
COC(=O)c1sccc1NC(=O)CSc1ccccc1NS(=O)(=O)c1ccc(Br)cc1	ADAM10 inh 21, ADAM17 inh 11 | ADAM10 confirm inactive | ADAM17 ctr inactive | ADAM10 counter inactive | ADAM17 confirm inactive
C[C@H](CO)N1C[C@H](C)[C@H](CN(C)S(=O)(=O)c2cccs2)Oc2ccc(NC(=O)Nc3ccc4c(c3)OCO4)cc2CC1=O	ADAM10 inh 27, ADAM17 inh 13 | ADAM10 confirm inactive | ADAM17 ctr inactive | ADAM10 counter inactive | ADAM17 confirm 14
O=C1CCCC(=O)N1c1ccc(N2CCN(c3ccccc3)CC2)c([N+](=O)[O-])c1	none
NC(=O)[C@H]1CC2(CC(c3cccc(NC(=O)CC(c4ccccc4)c4ccccc4)c3)=NO2)CN1C(=O)CC(c1ccccc1)c1ccccc1 (some centres undefined)	ADAM10 inh 31, ADAM17 inh 16 | ADAM10 confirm inactive | ADAM17 ctr inactive | ADAM10 counter 33 | ADAM17 confirm 19
COC(=O)c1cc2cc(NS(=O)(=O)c3ccc(C)cc3)ccc2s1	ADAM10 inh 28, ADAM17 inh 15 | ADAM10 confirm inactive | ADAM17 ctr inactive | ADAM10 counter inactive | ADAM17 confirm 10
NS(=O)(=O)c1ccc(NCc2cc(Cl)ccc2OCc2ccccc2F)cc1	ADAM10 inh 31, ADAM17 inh 14 | ADAM10 confirm inactive | ADAM17 ctr inactive | ADAM10 counter 47 | ADAM17 confirm 21
Cc1ccc(-c2cc(-c3ccccc3Cl)[nH]n2)c(O)c1	ADAM10 inh 24, ADAM17 inh 9.5 | ADAM10 confirm inactive | ADAM17 ctr inactive | ADAM10 counter inactive | ADAM17 confirm 9.1
CC(=O)OC12CCCN(C1)/C(=C/c1cccc(N(C)C)c1)C2 (centres undefined)	none
COc1ccc(NC(=O)CCC(=O)NCCO)cc1	none
CC1CCN(c2ccc(C(=O)NCc3ccco3)cc2[N+](=O)[O-])CC1	ADAM10 inh 23, ADAM17 inh 9.0 | ADAM10 confirm inactive | ADAM17 ctr inactive | ADAM10 counter inactive | ADAM17 confirm inactive
O=C1CCCC(O)=C1N=Nc1ccc2c(c1)OCO2	none
O=C(NCc1ccccc1)C1=C[C@@H](c2ccc(Br)cc2)C[C@@H](OCc2ccc(CO)cc2)O1	none
COc1ccc([C@@H]2[C@@H]3C(=O)N(C(C)(C)C)C(=O)[C@@H]3[C@]3(CC(C)C)C(=O)N(c4cccc(Br)c4)C(=O)N23)cc1	ADAM10 inh 27, ADAM17 inh 10 | ADAM10 confirm inactive | ADAM17 ctr inactive | ADAM10 counter 23 | ADAM17 confirm 16
CCOc1ccc(CCN2C(=S)N([C@@H](Cc3ccc(O)cc3)CN3CCC[C@@H]3CN3C(=S)NC[C@@H]3Cc3ccccc3)C[C@@H]2CC(C)C)cc1	none
CCCc1nc2ccccc2c(C(=O)OCC(=O)NC2CC2)c1CC	none
